Records with an inconclusive call do not appear.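 Rule for the calls, unless noted: active = viability increase at or above a cutoff of the median across tested compounds plus 3 SD (cut at about 8.5% in these data, passing the limit was not always enough); inconclusive = some gains above the cutoff, reason not given; inactive = the rest.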
Tests used:
[1] = OD615 S. cerevisiae growth inhibition, permissive medium, pilot counter-assay, permissive growth control for S. cerevisiae lifespan shortening project (AID 705;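 active = growth inhibition above 25% in both replicates, a cutoff set 3 SD above the mean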); conditions: OD615, 24 h, at 10 µM, active compounds read high
Outline: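 Material: engineered DeaD yeast; compound dosing: one dose 10 µM, DMSO 0.25% final; measure: yeast growth inhibition indicated by reduced 24 h OD615; detection: OD615 turbidity read; incubation: cells pre-grown 4 h, then 24 h compound exposure, 30 °C humidified; medium: permissive synthetic complete medium with raffinose and galactose carbon sources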

[2] = Restrictive medium S. cerevisiae growth inhibition, OD615, pilot screen of yeast lifespan reduction project, restrictive growth control (AID 706;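 active = growth inhibition above a set limit, 3 SD over mean compound inhibition, in both replicates, cut at about 43% in these data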;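 note: modified DeaD lifespan yeast strain shifted to restrictive glucose medium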); conditions: OD615, 48 h, at 10 µM, active compounds read high
Outline: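 material = engineered S. cerevisiae DeaD strain | medium = glucose-based CSMM-D restrictive medium | times = 4 h pre-incubation, 48 h exposure at 30 °C | technique = OD615 absorbance reading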

[3] = viability gain of MRP-1-high H69AR cells under doxorubicin, pilot screen, MRP-1 activator project, CellTiter-Glo, duplicate (AID 807); conditions: H69AR viability with doxorubicin, CellTiter-Glo luminescence; at 10 µM; active compounds read high;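 note: compound pretreatment 18-22 h then 72 h combined with doxorubicin; 0% = doxorubicin alone and 100% = vehicle without doxorubicin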
[4] = growth suppression of beta-catenin knockout HCT116, pilot screen, human colon tumor cells (AID 823;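 active = cell viability at or below a set limit in both duplicate runs, the limit being the all-compound median minus 4 SD, cut at about 23% in these data, passing the limit was not always enough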;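 note: 0% = wells killed by 20 µM Hyamine and 100% = untreated DMSO cell wells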); conditions: CellTiter-Glo, 60 h, at 10 µM, active compounds read low
[5] = growth suppression of PTEN-deleted HCT116, pilot screen, cell-based, HCT116 clonal line, CellTiter-Glo (AID 824;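 active = viability at or below 27.92% in each of two runs, the all-compound median minus 4 SD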;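 note: 0% = 20 µM Hyamine control and 100% = vehicle cell control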); conditions: 60 h, at 10 µM, active compounds read low
[6] = inhibitors of the yeast RAM network, pilot screen, dse1pr::URA3 reporter, 5-FOA selection (AID 869;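 active = inhibition over a set limit, the all-compound mean plus 3 SD, in both replicate runs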;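 note: 0% = DMSO wells with no growth and 100% = 10 µM 1-NA-PP1 with full growth; RAM network block rescues cells from 5-FOA so hits raise OD615 growth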); conditions: S. cerevisiae dse1pr::URA3 5-FOA growth, OD615, 2 d; at 10 µM; active compounds read high; strain carries analog-sensitive mutant Cbk1 kinase
[7] = RAM signaling pathway blockade in yeast – S. cerevisiae, Pdr1DBD-CYC8 efflux-inhibited sensitized strain, primary screen (AID 1298;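 active = RAM network inhibition above 8.4% in each of two replicates, 3 SD over the compound average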;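 note: 0% = DMSO untreated cells without growth and 100% = 10 µM 1-NA-PP1 full growth; higher means more yeast growth rescued from 5-FOA killing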); conditions: S. cerevisiae cbk1-as DSE1-URA3 strain, 5-FOA growth OD615, 2 d; at 50 µM; active compounds read high

CN(CCNC(=O)Cn1c(=O)sc2ccccc21)Cc1ccccc1
inactive: growth inhibition [1] -1.18% | growth inhibition [2] -7.1% | viability increase [3] -5.12% | viability [4] 77.7% | viability [5] 82.3% | inhibition [6] 1.27% | RAM network inhibition [7] -1.1%

Cc1nn(Cc2c(Cl)cccc2Cl)c(C)c1NC(=O)c1cc(C(C)C)on1
inactive: growth inhibition [1] -10.6% | growth inhibition [2] 0.6% | viability increase [3] -1.33% | viability [4] 74.2% | viability [5] 62.9% | inhibition [6] 2.81% | RAM network inhibition [7] 2.56%

CCC(C)NC(=O)Cn1cc2c(n1)CCC(C)C2 (stereo not given)
inactive: growth inhibition [1] -6.78% | growth inhibition [2] 6.43% | viability increase [3] -1.54% | viability [4] 103% | viability [5] 97.3% | inhibition [6] 0.14% | RAM network inhibition [7] 0.42%

COc1cccc(Cn2nnc(C(=O)NCc3ccc(F)cc3)c2N)c1
inactive: growth inhibition [1] -5.24% | growth inhibition [2] -6.34% | viability increase [3] -1.74% | viability [4] 95% | viability [5] 85.6% | inhibition [6] 0.99% | RAM network inhibition [7] 3.37%

Cc1[nH]c(C)c2c(=O)n(-c3ccccc3)ncc12
inactive: growth inhibition [1] -19.9% | growth inhibition [2] -17.5% | viability increase [3] 0.12% | viability [4] 101% | viability [5] 102% | inhibition [6] 1.31% | RAM network inhibition [7] 2.55%

CCN1CCN(c2ncnc3c2cnn3-c2ccccc2)CC1
inactive: growth inhibition [1] -13.8% | growth inhibition [2] -7.68% | viability increase [3] 1.69% | viability [4] 102% | viability [5] 89.8% | inhibition [6] 1.7% | RAM network inhibition [7] 2.03%

Cc1oc2c(c(=O)c1C)C(=O)CC(c1ccccc1)C2 (stereo not given)
inactive: growth inhibition [1] -10.3% | growth inhibition [2] -15.9% | viability increase [3] -3.41% | viability [4] 88.5% | viability [5] 91% | inhibition [6] 0.115% | RAM network inhibition [7] -1.15%

O=C(OCC(=O)c1cccs1)c1ccc(NC(=O)c2ccco2)cc1
inactive: growth inhibition [1] -6.02% | growth inhibition [2] -19.9% | viability increase [3] -3.62% | viability [4] 96.9% | viability [5] 76.1% | inhibition [6] 0.87% | RAM network inhibition [7] 0.26%

COc1ccccc1N1CCN(C(=O)CCc2ccc(S(=O)(=O)NC(C)C)cc2)CC1
inactive: growth inhibition [1] -12.7% | growth inhibition [2] -19.8% | viability increase [3] -2.97% | viability [4] 97.6% | viability [5] 102% | inhibition [6] 0.85% | RAM network inhibition [7] 4.61%

O=C1Nc2ccccc2C(O)(C(=O)NCc2ccc3c(c2)OCO3)N1c1ccccc1 (stereo not given)
inactive: growth inhibition [1] -2.08% | growth inhibition [2] -15.5% | viability increase [3] -3.17% | viability [4] 91.7% | viability [5] 92.5% | inhibition [6] 0.54% | RAM network inhibition [7] 0.05%

Brc1ccc(-c2nnc(-c3ccco3)o2)cc1
inactive: growth inhibition [1] -19.6% | growth inhibition [2] -17.3% | viability increase [3] 0.83% | viability [4] 95.1% | viability [5] 93.9% | inhibition [6] 0.93% | RAM network inhibition [7] 7.37%

COC(=O)c1cc(-c2ccc(Br)cc2)on1
inactive: growth inhibition [1] 1.85% | growth inhibition [2] 1.59% | viability increase [3] -2.76% | viability [4] 102% | viability [5] 96.6% | inhibition [6] 0.09% | RAM network inhibition [7] 1.79%

CC(C)N1CCc2c(sc(NC(=O)c3ccc(S(=O)(=O)N4CCOCC4)cc3)c2C#N)C1
inactive: growth inhibition [1] -4.83% | growth inhibition [2] -3.24% | viability increase [3] -2.2% | viability [4] 85.3% | viability [5] 86.3% | inhibition [6] 0.75% | RAM network inhibition [7] 1.3%

CNc1ccc(OC(F)F)cc1C(=O)c1ccccc1
inactive: growth inhibition [1] 12.9% | growth inhibition [2] -4.32% | viability increase [3] -2.34% | viability [4] 89.8% | viability [5] 92.9% | inhibition [6] 0.685% | RAM network inhibition [7] 2.22%

CC1CCN(C(=O)C(Cc2ccccc2)NS(=O)(=O)c2ccc3c(c2)oc(=O)n3C)CC1 (stereo not given)
inactive: growth inhibition [1] -12.5% | growth inhibition [2] -17.6% | viability increase [3] -1.4% | viability [4] 104% | viability [5] 94.1% | inhibition [6] 1.85% | RAM network inhibition [7] 8.04%

Cc1cccc(-c2nc(CS(=O)CC(=O)NC3CCCC3)c(C)o2)c1 (stereo not given)
inactive: growth inhibition [1] 6.19% | growth inhibition [2] 1.96% | viability increase [3] -3.32% | viability [4] 94.5% | viability [5] 91.7% | inhibition [6] 3.42% | RAM network inhibition [7] 4.67%

CSC1=N/C(=C\c2ccccc2F)C(=O)S1
inactive: growth inhibition [1] -23.1% | growth inhibition [2] -24.4% | viability increase [3] -2.19% | viability [4] 102% | viability [5] 104% | inhibition [6] 0.435% | RAM network inhibition [7] -0.79%

CC(=O)OC(/C(O)=C(\C#N)c1nc2ccccc2[nH]1)c1ccccc1 (stereo not given)
inactive: growth inhibition [1] 0.55% | growth inhibition [2] 3.63% | viability increase [3] -0.98% | viability [4] 59.6% | viability [5] 54.3% | inhibition [6] 1.63% | RAM network inhibition [7] 3.42%

CCOC(=O)N1CCN(C(=O)Cn2c(=O)sc3ccccc32)CC1
inactive: growth inhibition [1] -1.79% | growth inhibition [2] -7.62% | viability increase [3] -0.84% | viability [4] 100% | viability [5] 97.6% | inhibition [6] 1.68% | RAM network inhibition [7] 5.71%

COCCNC(=O)CS(=O)(=O)Cc1nc(-c2ccc(C)cc2)oc1C
inactive: growth inhibition [1] -7.2% | growth inhibition [2] -29% | viability increase [3] -0.43% | viability [4] 95.1% | viability [5] 95.3% | inhibition [6] -0.325% | RAM network inhibition [7] 3.68%

CCN(CC)C(=O)Cn1c(=O)n(-c2ccccc2)c(=O)n1CC(=O)N(CC)CC
inactive: growth inhibition [1] -4.64% | growth inhibition [2] 2.5% | viability increase [3] -1.25% | viability [4] 103% | viability [5] 97.4% | inhibition [6] 1.29% | RAM network inhibition [7] 1.08%

CCSc1nc2c(c(=O)[nH]1)C(C(C)C)C(C#N)=C(N)O2 (stereo not given)
inactive: growth inhibition [1] -20.5% | growth inhibition [2] -13% | viability increase [3] -2.8% | viability [4] 106% | viability [5] 98.9% | inhibition [6] 0.63% | RAM network inhibition [7] 2.73%

CC(C)CCNC(=O)Cn1cc2c(n1)CCCCC2
inactive: growth inhibition [1] 3.78% | growth inhibition [2] 2.78% | viability increase [3] -1.8% | viability [4] 106% | viability [5] 100% | inhibition [6] 1.82% | RAM network inhibition [7] 1.38%

CC1CCc2nn(CC(=O)NCCCN3CCCC3=O)cc2C1 (stereo not given)
inactive: growth inhibition [1] -17.8% | growth inhibition [2] -22.7% | viability increase [3] -1.1% | viability [4] 103% | viability [5] 93.7% | inhibition [6] 1.29% | RAM network inhibition [7] 4.13%

COc1ccc(C2C(C(=O)c3cccs3)=C(O)C(=O)N2c2nnc(C)s2)cc1OC (stereo not given)
inactive: growth inhibition [1] -6.25% | growth inhibition [2] 9.11% | viability increase [3] 1.59% | viability [4] 102% | viability [5] 101% | inhibition [6] 1.33% | RAM network inhibition [7] 2.05%

Source: PubChem BioAssay
